Data: article PMC4703045 (Chemistry & biology, 2015)

Legend:
[1] = test system: PKG Iβ; experiment: PKG Iβ kinase activation assay; format: biochemical; settings: Ni-IMAC-purified PKG Iβ, over basal activity (Figure S1B)
[2] = test system: KCa1.1 channel; experiment: KCa1.1 channel open probability; format: biochemical, rat; settings: 500 nM Ca2+
In short: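 Inside-out patches excised from enzymatically dispersed cerebral artery smooth muscle cells. Bath (cytosolic face), mM: 140 KCl, 2 MgCl2, 0.1 Mg-ATP, 10 HEPES pH 7.3, 3 EGTA, CaCl2 to 500 nM. Pipette, mM: 120 NaCl, 20 KCl, 2 MgCl2, 1 CaCl2, 10 HEPES pH 7.4. […] NPo normalised to control patches; mean ± SEM.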

[3] = test system: endothelium-denuded posterior cerebral arteries; format: cell-based, rat; settings: paxilline 1 µM; endothelium-denuded control PCAs without S1.5
[4] = test system: posterior cerebral arteries with intact endothelium; format: cell-based, rat; settings: control PCAs with intact endothelium, without S1.5
[5] = target: T1, PKG Iα (Bos taurus, UniProt P00516); experiment: PKG Iα kinase activation, γ32P-ATP incorporation assay with W15 substrate; format: biochemical; settings: for activation of PKG Iα (in words): absence of cGMP, 15 min pre-incubation at 30°C
T1 sequence (P00516 1-671): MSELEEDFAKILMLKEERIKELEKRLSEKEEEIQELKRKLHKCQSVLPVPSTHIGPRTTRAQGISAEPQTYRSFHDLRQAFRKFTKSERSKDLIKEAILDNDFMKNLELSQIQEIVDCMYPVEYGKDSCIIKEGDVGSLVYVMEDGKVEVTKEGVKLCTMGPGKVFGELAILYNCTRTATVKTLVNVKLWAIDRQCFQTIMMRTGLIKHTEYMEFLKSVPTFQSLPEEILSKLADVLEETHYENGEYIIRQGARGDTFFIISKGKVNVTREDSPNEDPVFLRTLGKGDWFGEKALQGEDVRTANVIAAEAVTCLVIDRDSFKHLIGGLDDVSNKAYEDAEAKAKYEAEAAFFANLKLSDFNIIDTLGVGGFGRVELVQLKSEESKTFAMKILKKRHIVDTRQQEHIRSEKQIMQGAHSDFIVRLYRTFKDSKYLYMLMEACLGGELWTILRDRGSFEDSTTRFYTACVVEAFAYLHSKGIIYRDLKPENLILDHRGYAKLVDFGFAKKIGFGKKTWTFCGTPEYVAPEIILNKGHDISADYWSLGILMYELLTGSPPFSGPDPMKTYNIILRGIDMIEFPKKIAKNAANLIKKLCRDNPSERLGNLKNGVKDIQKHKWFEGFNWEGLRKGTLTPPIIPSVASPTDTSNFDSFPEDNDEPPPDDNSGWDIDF

[6] = Secondary structure by circular dichroism spectroscopy; format: physicochemical; settings: 10 µM peptide in 10 mM PBS pH=7.4, 22°C, 260 to 190 nm
In short: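 CD spectra at 22°C in a 2 mm cuvette, with 10 µM peptide in 10 mM PBS pH 7.4. Scanned 260–190 nm at 0.5 nm intervals with 2 s integration and 100 nm/min. Ten accumulations were averaged per peptide, and output was given as mean residue ellipticity (mdeg × cm2/dmol × residue).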

[7] = target: cGMP-dependent protein kinase Iα (UniProt P00516)
[8] = target: cGMP-dependent protein kinase Iα (UniProt P00516); remark: listed apart in the source

Molecule: Nc1nc2c(ncn2[C@@H]2O[C@@H]3COP(=O)(O)O[C@H]3[C@H]2O)c(=O)[nH]1 [cGMP, cyclic guanosine-3’,5’-monophosphate]
- increase in activity under saturating quantities of cGMP [1]: 15 fold
- change in KCa1.1 open probability (NPo) ([2]; 50 nM cGMP with recombinant PKG Iα in bath solution): no significant change
- increase of KCa1.1 NPo above the control ([2]; 5 µM cGMP (saturating) with PKG Iα, p<0.002): eight

Molecule: CC(C)(O)[C@H]1O[C@H]2CC[C@@]3(C)[C@@](O)(CC[C@H]4Cc5c([nH]c6ccccc56)[C@@]43C)C2=CC1=O [paxilline]
- additional constriction on paxilline in control arteries [3]: 5%
- paxilline-induced constriction in control arteries [4]: 4%

Molecule: Ac-AEAKAKYEAEAAFFANLKLSD-NH2 [S1.11]
- activation of PKG Iα (in words) [5]: complete loss of activity

Molecule: Ac-ALKSENYADKVEFKDAKYEASALANEFADA-NH2 [S1.7]
- activation of PKG Iα (in words) [5]: did not activate the kinase
- helicity (secondary structure by CD) [6]: found to not be helical

Molecule: Ac-DAEAKAKYEAEAAFFANLKLSD-NH2 [S1.10]
- EC50 [5]: 45 ± 4 µM

Molecule: Ac-DVSNKAYEDAEAKAKYEAEAA-NH2 [S1.3]
- activation of PKG Iα (in words) [5]: completely abolished kinase activity
- helicity (secondary structure by CD) [6]: helicity was compromised but not completely lost

Molecule: Ac-DVSNKAYEDAEAKAKYEAEAAAAANLKLSD-NH2 [S1.6]
- activation of PKG Iα (in words) [5]: equivalent to removal of the entire knob
- helicity (secondary structure by CD) [6]: increased degree of helicity

Molecule: Ac-DVSNKAYEDAEAKAKYEAEAAFFANLK-NH2 [S1.2]
- EC50 [5]: 35 ± 4 µM

Molecule: Ac-DVSNKAYEDAEAKAKYEAEAAFFANLKLSD-NH2 [S1.1]
- EC50 [5]: 35 ± 4 µM
- activation of PKG Iα (in words) [5]: robust and cooperative activation
- effect on KM for the substrate peptide W15 ([5]; control experiment (Figure S4)): did not affect the KM
- increase of KCa1.1 channel activity (NPo) versus control ([2]; 100 µM peptide pre-incubated with PKG Iα, +10mV, p<0.05): 6 fold

Molecule: Ac-EDAEAKAKYEAEAAFFANLKLSD-NH2 [S1.9]
- EC50 [5]: 43 ± 5 µM

Molecule: Ac-NKAYEDAEAKAKYEAEAAFFANLKLSD-NH2 [S1.4]
- EC50 [5]: 12 ± 1 µM

B1: S1.4 (peptide)
peptide: Ac-NKAYEDAEAKAKYEAEAAFFANLKLSD-NH2
- maximal velocity of PKG Iα kinase activity with the peptide [7]: 80%

B2: S1.2 (peptide)
peptide: Ac-DVSNKAYEDAEAKAKYEAEAAFFANLK-NH2
- maximal efficacy of activation of PKG Iα kinase activity [8]: 60 % of maximum
